The text below walks through data of paper PMC8463510 (Acta Pharmaceutica Sinica. B, 2021).

In brackets after ≈: the same amount, converted by molar mass.

Data set [1] is described as follows: Apparent solubility in vitro. The format is physicochemical. The note with it: thermodynamic from solid; for solubility at 2 h: 25 °C.
Data set [2] can be described thus: Oral pharmacokinetics / bioavailability in rats. In kind it is in vivo. Conditions: male, Sprague-Dawley, rat, plasma, 4 mg/kg. The method in brief: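 Male SD rats (250 ± 50 g), fasted 12 h with water, randomised to groups, n = 6. Test compound or its cyclodextrin/CD-MOF formulations were suspended in 0.5% CMC-Na and given orally at 4 mg/kg (as parent). Orbital blood was taken into heparin at 0–24 h, and plasma stored at −80 °C. Progesterone internal standard, acidified-acetonitrile precipitation, HPLC–MS/MS MRM positive ion (m/z 319.2 → 273.2). PK by […] analysis; mean ± SD.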

For data set [3] the following is noted: azilsartan loaded in CD-MOF; cited from earlier work.
The conditions of data set [4]: azilsartan loaded in CD-MOF, SD rats; cited from earlier work.

For `C[C@@]12CC[C@@H]3[C@@](CC[C@H]4[C@@]3(C)CCC[C@@]4(C)C(=O)O)(CC1=O)C2` [STV, Isosteviol], the solubility at 2 h in data set [1] (pH 1, simulated gastric fluid) was less than 0.02 µg/mL; in data set [1] (pH 4.5, aqueous buffer), less than 0.02 µg/mL; in data set [1] (pH 6.8, aqueous buffer), 20.1 µg/mL (≈ 63 µM); in data set [1] (distilled water, water) it was 0.13 µg/mL (≈ 0.407 µM). Further, the solubility in data set [1] (KOH solution, pH 11, aqueous buffer) turned out to be 240 µg/mL (≈ 753 µM). Further, the exposure AUC(0-t) in data set [2] is 590 ng·h/mL. In data set [2], this compound gave a Cmax of 61 ± 39 ng/mL. Also, the Tmax in data set [2] was 3.01 h.

With `CCOc1nc2cccc(C(=O)O)c2n1Cc1ccc(-c2ccccc2-c2noc(=O)[nH]2)cc1` [azilsartan], the “apparent solubility, times of the API” value in data set [3] is on record as 340 times. For the same compound, in data set [4], the “bioavailability, times that of API” value is reported as 9.7 times.
